This note sets out measurements from ChEMBL document CHEMBL1126267, “A novel synthesis and potent antiinflammatory activity of 4-hydroxy-2(1H)-oxo-1-phenyl-1,8-naphthyridine-3-carboxamides” (1992).

Holding throughout (type): functional
Test [1] relates to Rattus norvegicus. The experiment in a line: Compound was tested for the inhibition of rat reversed passive Arthus pleurisy after peroral administration of 100 mg/kg dose at 2.96 +/- 0.16*10e6 no of cells. As to conditions: route oral. The gist of the method: (§1)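 Male Wistar rats (about 250 g) were given compound orally before the antiserum. Under ether anesthesia, 0.2 mL rabbit anti-egg albumin antiserum was injected intrapleurally. After 30 min, egg albumin (15 mg/100 g body weight in 0.1 mL saline) was given iv. Rats were killed 4.5 h later and the thoracic cavity was rinsed with 5 mL saline. Exudate volume and infiltrated cell number were measured, with inhibition % versus controls as mean ± SEM.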

The test system of test [2] is Rattus norvegicus. The experiment in a line: Compound was tested for the inhibition of rat reversed passive Arthus pleurisy after peroral administration of 100 mg/kg dose at 2.96*10e6 no of cells with 3.86*10e6 cells of control. As to conditions: route oral. The essentials: as §1
For test [3], the system named is Rattus norvegicus. The experiment in a line: Compound was tested for the inhibition of rat reversed passive Arthus pleurisy after peroral administration of 100 mg/kg dose at 0.28 mL of exudate volume with 0.86 mL of control (injected intrapleurally). The settings on record: route oral. The gist of the method:
as §1

For test [4], the system named is Rattus norvegicus. The experiment in a line: Inhibition of Zymosan-induced rat's paw edema(ZPE) after peroral administration of 100 mg/kg dose. The settings on record: route oral. The gist of the method:
(§2)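 Male Wistar rats (about 150 g) were dosed orally with compound suspended in 5% arabic gum, 1 h before a subplantar hind-paw injection of 0.1 mL saline. The irritant was 1% zymosan for 33 or 1% λ-carrageenin for 34. Paw volume was measured by plethysmograph before dosing and at 4 h (zymosan) or 3 h (carrageenin). Swelling is relative to initial volume, as mean ± SEM. % inhibition is versus the control group's mean swelling.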

For test [5], the system named is Rattus norvegicus. The test is described as follows: Compound was tested for the inhibition of Zymosan-induced rat's paw edema(ZPE) after peroral administration of 3 mg/kg dose. The settings on record: route oral. The essentials:
(§3)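 Male Wistar rats weighing about 150 g were dosed orally with compound suspended in 5% arabic gum. 1 h later, 1% zymosan in 0.1 mL saline was injected subplantarly into the hind paw. Paw volume was measured by plethysmograph before dosing and 4 h after zymosan, with edema as the volume difference. Inhibition % was derived from mean swelling versus the control group.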

Test [6] has as its system Rattus norvegicus. The test is described as follows: Compound was tested for the inhibition of arachidonic acid-induced rat's paw edema(APE) after peroral administration of 10 mg/kg dose. The settings on record: route oral. The essentials:
(§4)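 Test: arachidonic acid paw edema in male Wistar rats of about 150 g. Oral dosing in 5% arabic gum came 1 h before subplantar injection of 1% arachidonic acid sodium salt in 0.1 mL saline into the hind paw. Plethysmograph paw volume was read before dosing and 1 h post-irritant, and edema = volume difference. % inhibition was taken from mean swelling against controls.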

For test [7], the system named is Rattus norvegicus. The test is described as follows: Compound was tested for the inhibition of rat reversed passive Arthus pleurisy after peroral administration of 10 mg/kg dose at 4.30+/-0.41*10e6 no of cells. As to conditions: route oral. The essentials: as §1
Test [8] deals with Rattus norvegicus. The test is described as follows: Compound was tested for the inhibition of Zymosan-induced rat's paw edema(ZPE) after peroral administration of 10 mg/kg dose. As to conditions: po. The essentials: as §3
For test [9], the system named is Rattus norvegicus. The test is described as follows: Compound was tested for the inhibition of Carrageenan rat's paw edema(CPE) after peroral administration of 10 mg/kg dose. For orientation: The carrageenan paw model is a standard test of acute inflammation.
Test [10] concerns Rattus norvegicus. The test is described as follows: Compound was tested for the inhibition of Carrageenan rat's paw edema(CPE) after peroral administration of 3 mg/kg dose. The settings on record: route oral.
For test [11], the system named is Rattus norvegicus. The experiment in a line: Compound was tested for the inhibition of arachidonic acid-induced rat's paw edema(APE) after peroral administration of 3 mg/kg dose. As to conditions: route oral. The gist of the method: as §4
Test [12] deals with Rattus norvegicus. The test is described as follows: Compound was tested for the inhibition of arachidonic acid-induced rat's paw edema(APE) after peroral administration of 30 mg/kg dose. As to conditions: route oral. The essentials:
as §4

Test [13] has as its system Rattus norvegicus. The test is described as follows: Compound was tested for the inhibition of rat reversed passive Arthus pleurisy after peroral administration of 10 mg/kg dose at 0.37+/-0.07 mL of exudate volume (injected intrapleurally). The settings on record: route oral. The gist of the method:
as §1

Test [14] has as its system Rattus norvegicus. The experiment in a line: Compound was tested for the inhibition of rat reversed passive Arthus pleurisy after peroral administration of 100 mg/kg dose at 0.28+/-0.06 mL of exudate volume (injected intrapleurally). As to conditions: route oral. The gist of the method:
as §1

The test system of test [15] is Rattus norvegicus. The experiment in a line: Compound was tested for the inhibition of rat reversed passive Arthus pleurisy after peroral administration of 25 mg/kg dose at 4.25+/-0.1*10e6 no of cells. As to conditions: route oral. The gist of the method: (§5)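 Male Wistar rats (about 250 g) under ether received 0.2 mL rabbit anti-egg-albumin antiserum intrapleurally. Thirty min later they got 15 mg EA/100 g body weight in 0.1 mL saline iv. Compounds were given orally beforehand. Rats were killed 4.5 h after induction and the thoracic cavity rinsed with 5 mL saline. Exudate volume and infiltrated cell count were read as mean ± SE. % inhibition is versus control.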

In test [16] the test system is Rattus norvegicus. The test is described as follows: Compound was tested for the inhibition of rat reversed passive Arthus pleurisy after peroral administration of 25 mg/kg dose at 0.32+/-0.07 mL of exudate volume (injected intrapleurally). The settings on record: route oral. The gist of the method: as §5
Test [17] deals with Rattus norvegicus. The test is described as follows: Compound was tested for the inhibition of rat reversed passive Arthus pleurisy after peroral administration of 5 mg/kg dose at 0.4+/-0.04 mL of exudate volume (injected intrapleurally). As to conditions: route oral. The gist of the method:
as §5

The test system of test [18] is Rattus norvegicus. The test is described as follows: Compound was tested for the inhibition of rat reversed passive Arthus pleurisy after peroral administration of 5 mg/kg dose at 3.54+/-0.06*10e6 no of cells. The settings on record: route oral. The essentials:
as §5

The subject of test [19] is Rattus norvegicus. The test is described as follows: Antiinflammatory activity on Carrageenan rat's paw edema(CPE) after peroral administration of 10 mg/kg dose with control swelling of 75.8%. As to conditions: route oral.
For test [20], the system named is Rattus norvegicus. The experiment in a line: Antiinflammatory activity on Carrageenan rat's paw edema(CPE) after peroral administration of 100 mg/kg dose with control swelling of 64.2%. The settings on record: route oral.
Test [21] has as its system Rattus norvegicus. The test is described as follows: Antiinflammatory activity on Zymosan-induced rat's paw edema(ZPE) after peroral administration of 3 mg/kg dose with control swelling of 68.1%. The settings on record: route oral. The essentials: as §3
Test [22] relates to Rattus norvegicus. The experiment in a line: Compound was tested for the inhibition of arachidonic acid-induced rat's paw edema(APE) after peroral administration of 10 mg/kg dose with control swelling of 51.6%. The settings on record: route oral. The essentials: as §4
The subject of test [23] is Rattus norvegicus. The experiment in a line: Compound was tested for the inhibition of arachidonic acid-induced rat's paw edema(APE) after peroral administration of 3 mg/kg dose with control swelling of 51.6%. As to conditions: route oral. The gist of the method:
as §4

Test [24] deals with Rattus norvegicus. The experiment in a line: Compound was tested for the inhibition of arachidonic acid-induced rat's paw edema(APE) after peroral administration of 30 mg/kg dose with control swelling of 51.6%. The settings on record: route oral.
Test [25] deals with Rattus norvegicus. The test is described as follows: Antiinflammatory activity on Zymosan-induced rat's paw edema(ZPE) after peroral administration of 30 mg/kg dose with control swelling of 68.1%. The settings on record: route oral. The essentials:
as §3

Test [26] has as its system Rattus norvegicus. The experiment in a line: Antiinflammatory activity on Zymosan-induced rat's paw edema(ZPE) after peroral administration of 100 mg/kg dose with control swelling of 71.7%. The settings on record: route oral. The gist of the method:
as §3

Test [27] deals with Rattus norvegicus. The test is described as follows: Antiinflammatory activity on Carrageenan rat's paw edema(CPE) after peroral administration of 3 mg/kg dose with control swelling of 75.8%. As to conditions: route oral.
The test system of test [28] is Rattus norvegicus. The test is described as follows: Antiinflammatory activity on Carrageenan rat's paw edema(CPE) after peroral administration of 30 mg/kg dose with control swelling of 75.8%. As to conditions: route oral.
Test [29] concerns Rattus norvegicus. The experiment in a line: Antiinflammatory activity on Zymosan-induced rat's paw edema(ZPE) after peroral administration of 10 mg/kg dose with control swelling of 68.1%. As to conditions: route oral. The gist of the method:
as §3

Test [30] relates to Rattus norvegicus. The test is described as follows: Compound was tested for the inhibition of Zymosan-induced rat's paw edema(ZPE) after peroral administration of 30 mg/kg dose. As to conditions: route oral. The gist of the method:
as §3

The subject of test [31] is Rattus norvegicus. The test is described as follows: Inhibition of carrageenan-induced rat's paw edema (CPE) after peroral administration of 100 mg/kg dose. The settings on record: route oral. The essentials:
as §2

The test system of test [32] is Rattus norvegicus. The experiment in a line: Compound was tested for the inhibition of rat reversed passive Arthus pleurisy after peroral administration of 100 mg/kg dose at 0.73 mL of exudate volume with 0.86 mL of control (injected intrapleurally). The settings on record: route oral. The essentials:
as §1

In test [33] the test system is Rattus norvegicus. The experiment in a line: Antiinflammatory activity on Carrageenan rat's paw edema(CPE) after peroral administration of 100 mg/kg dose with control swelling of 90.0%. As to conditions: route oral.
In test [34] the test system is Rattus norvegicus. The experiment in a line: Antiinflammatory activity on Zymosan-induced rat's paw edema(ZPE) after peroral administration of 100 mg/kg dose with control swelling of 85.5%. The settings on record: route oral. The gist of the method:
as §3

Test [35] relates to Rattus norvegicus. The test is described as follows: Compound was tested for the inhibition of rat reversed passive Arthus pleurisy after peroral administration of 100 mg/kg dose at 3.37*10e6 no of cells with 3.86*10e6 cells of control. The settings on record: route oral. The essentials: as §5

For the molecule `O=C(Nc1cccnc1)c1c(O)c2cccnc2n(-c2ccccc2)c1=O`, the inhibition in vivo (commonly the drop in the measured response relative to a control, in per cent) at 100 mg/kg turned out to be 30.5% in test [1]; 30.5% in test [2]; 75.3% in test [3]; 30.3% in test [4]; 75.3% in test [14]; 30.8% in test [31]. In addition, the inhibition in vivo at 3 mg/kg in test [5] turned out to be 21.9%; in test [10] it was 20.2%; in test [11] it was 40.9%. Besides, the inhibition in vivo at 10 mg/kg in test [6] worked out at 44%; in test [7], 41.2%; in [8], 25.4%; in test [9] (Rattus norvegicus, po), 33.8%; in test [13] it was 55.7%. In [9] (route oral, 10 mg/kg), the Inhibition (in general, the drop in the measured response relative to a control, in per cent) is 22.7%. Also, the inhibition in vivo at 30 mg/kg stood at 40.7% in test [12] and 43.9% in test [30]. The figures for the inhibition in vivo at 25 mg/kg in [15] and in test [16] were 42.1% and 62.9%, respectively. The inhibition in vivo at 5 mg/kg in [17] turned out to be 50%; in [18] it was 33.3%. The Swelling was found to be 58.6% in test [19]; 44.4% in [20]; 53.2% in [21]; 28.9% in test [22]; 30.5% in [23]; 30.6% in [24]. Also, the Swelling in test [25] was 38.2%; in [26], 50%; in [27] it was 60.5%; in test [28], 50.2%; in test [29], 50.8%.
Turning to `Cc1ccccc1NC(=O)c1c(O)c2cccnc2n(-c2ccccc2)c1=O`, the inhibition in vivo at 100 mg/kg in test [4] amounted to 11.7%; in [32], 16.9%; in [35], 16.6%; in [31], 9.8%. Besides, the Swelling is recorded as 81.2% in test [33] and 75.5% in [34].
